Reference: ChEMBL document CHEMBL4368880, “Synthesis and biological evaluation of 3-(1,3,4-oxadiazol-2-yl)-1,8-naphthyridin-4(1H)-ones as cisplatin sensitizers” (Medchemcomm, 2018)
Active and inactive are the calls of the source. The calls are words filed in the database; no cut-off is given here.

Tests used:
[1] = system: HCT-116; experiment: Potentiation of cisplatin-induced apoptosis in human HCT116 cells assessed as early apoptotic cells at 2.5 uM preincubated for 24 hrs followed by cisplatin addition and measured after 48 hrs by Annexin V-FITC/propidium iodide staining based flow cytometry (reference value: 4.07%); format: functional
Procedure, shortened: (§1)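 HCT116 pretreated with compound for 24 h, then cisplatin at 2.5 μM added for 48 h. Cells harvested, washed in cold PBS, pelleted, stained with annexin V-FITC and propidium iodide, and counted by flow cytometry. Three independent experiments.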

[2] = system: KB; experiment: Growth inhibition of human KB cells at 10 uM after 24 hrs by MTT assay relative to control; format: functional; settings: read-out: GI
Procedure, shortened: (§2)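 Monolayers seeded 24 h before treatment, then exposed to compound, with DMEM or RPMI 1640 plus 10% FBS as growth medium. MTT (5 mg mL–1 stock) incubated 2–4 h at 37 °C, formazan dissolved in DMSO, and absorbance read at 570 nm. Growth inhibition reported as % of control.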

[3] = system: HCT-116; experiment: Potentiation of cisplatin-induced morphological changes in human HCT116 cells assessed as chromatin condensation at 2.5 uM preincubated for 24 hrs followed by cisplatin addition and measured after 48 hrs by Hoechst 33258 staining based fluorescence microscopic analysis; format: functional, cell-based
Procedure, shortened: (§3)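 HCT116 given compound for 24 h, then cisplatin (2.5 μM) for 48 h. Fixed in 4% paraformaldehyde, stained with Hoechst 33258 at 5 μg mL–1, and nuclei examined and counted under a fluorescence microscope. Blue fluorescence quantified, with t-test over three independent experiments.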

[4] = system: HCT-116; experiment: Growth inhibition of human HCT116 cells at 2.5 uM after 24 hrs by MTT assay relative to control; format: functional; settings: HCT-116, 24 h, read-out: GI; procedure, shortened: as §2
[5] = system: MCF7; experiment: Growth inhibition of human MCF7 cells at 5 uM after 24 hrs by MTT assay relative to control; format: functional; settings: MCF7, 24 h, read-out: GI; procedure, shortened: as §2
[6] = system: HepG2; experiment: Growth inhibition of human HepG2 cells at 5 uM after 24 hrs by MTT assay relative to control; format: functional; settings: HepG2, 24 h, read-out: GI; procedure, shortened: as §2
[7] = system: L02; experiment: Cytotoxicity against human LO2 cells assessed as reduction in cell growth at 2.5 uM preincubated for 24 hrs followed by cisplatin addition and measured after 48 hrs by MTT assay; format: cell-based; settings: l02, 48 h
[8] = system: KB; experiment: Growth inhibition of human KB cells at 5 uM after 24 hrs by MTT assay relative to control; format: functional; settings: read-out: GI; procedure, shortened: as §2
[9] = system: HCT-116; experiment: Potentiation of cisplatin-induced morphological changes in human HCT116 cells assessed as cell shrinkage at 2.5 uM preincubated for 24 hrs followed by cisplatin addition and measured after 48 hrs by Hoechst 33258 staining based fluorescence microscopic analysis; format: functional; procedure, shortened: as §3
[10] = target: Serine/threonine-protein kinase ATR (Homo sapiens) (UniProt Q13535); experiment: Inhibition of ATR in human HCT116 cells assessed as reduction in cisplatin-induced CHK1 expression preincubated for 24 hrs followed by cisplatin addition and measured after 48 hrs by Western blot analysis; format: cell-based
Procedure, shortened: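 HCT116 exposed to compound for 24 h before 48 h with cisplatin at 2.5 μM. Lysis in RIPA buffer with protease and phosphatase inhibitors, protein measured by BCA, equal loads run on 12% SDS-PAGE and moved to PVDF. Blocked in 5% milk, anti-CHK1 mouse mAb overnight at 4 °C, HRP secondary and ECL detection, GAPDH as loading control.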

[11] = system: HCT-116; experiment: Induction of apoptosis in human HCT116 cells assessed as early apoptotic cells at 2.5 uM after 24 hrs by Annexin V-FITC/propidium iodide staining based flow cytometry (reference value: 5.75%); format: functional
[12] = system: HepG2; experiment: Growth inhibition of human HepG2 cells at 10 uM after 24 hrs by MTT assay relative to control; format: functional; settings: HepG2, 24 h, read-out: GI; procedure, shortened: as §2
[13] = system: HCT-116; experiment: Induction of apoptosis in human HCT116 cells assessed as viable cells at 2.5 uM after 24 hrs by Annexin V-FITC/propidium iodide staining based flow cytometry (reference value: 76.5%); format: functional; settings: HCT-116, 24 h, read-out: Activity
[14] = system: HCT-116; experiment: Potentiation of cisplatin-induced apoptosis in human HCT116 cells assessed as late apoptotic cells at 2.5 uM preincubated for 24 hrs followed by cisplatin addition and measured after 48 hrs by Annexin V-FITC/propidium iodide staining based flow cytometry (reference value: 11.5%); format: functional; procedure, shortened: as §1
[15] = system: HCT-116; experiment: Induction of apoptosis in human HCT116 cells assessed as necrotic cells at 2.5 uM after 24 hrs by Annexin V-FITC/propidium iodide staining based flow cytometry (reference value: […]); format: functional
[16] = system: MCF7; experiment: Growth inhibition of human MCF7 cells at 10 uM after 24 hrs by MTT assay relative to control; format: functional; settings: MCF7, 24 h, read-out: GI; procedure, shortened: as §2
[17] = system: HCT-116; experiment: Potentiation of cisplatin-induced morphological changes in human HCT116 cells assessed as reduction in number of adherent cells at 2.5 uM preincubated for 24 hrs followed by cisplatin addition and measured after 48 hrs by Hoechst 33258 staining based fluorescence microscopic analysis; format: functional, cell-based; procedure, shortened: as §3
[18] = system: HCT-116; experiment: Growth inhibition of human HCT116 cells at 10 uM after 24 hrs by MTT assay relative to control; format: functional; settings: HCT-116, 24 h, read-out: GI; procedure, shortened: as §2
[19] = system: HCT-116; experiment: Induction of morphological changes in human HCT116 cells assessed as reduction in number of adherent cells at 2.5 uM measured after 24 hrs by Hoechst 33258 staining based fluorescence microscopic analysis; format: functional, cell-based
[20] = system: HCT-116; experiment: Growth inhibition of human HCT116 cells at 5 uM after 24 hrs by MTT assay relative to control; format: functional; settings: HCT-116, 24 h, read-out: GI; procedure, shortened: as §2
[21] = system: HCT-116; experiment: Potentiation of cisplatin-induced apoptosis in human HCT116 cells assessed as viable cells at 2.5 uM preincubated for 24 hrs followed by cisplatin addition and measured after 48 hrs by Annexin V-FITC/propidium iodide staining based flow cytometry (reference value: 73.2%); format: functional; settings: read-out: Activity; procedure, shortened: as §1
[22] = system: HCT-116; experiment: Induction of apoptosis in human HCT116 cells assessed as late apoptotic cells at 2.5 uM after 24 hrs by Annexin V-FITC/propidium iodide staining based flow cytometry (reference value: 7.36%); format: functional
[23] = system: A549; experiment: Growth inhibition of human A549 cells at 5 uM after 24 hrs by MTT assay relative to control; format: functional; settings: A549, 24 h, read-out: GI; procedure, shortened: as §2
[24] = system: HCT-116; experiment: Potentiation of cisplatin-induced antiproliferative activity against human HCT116 cells assessed as cell growth inhibition at 2.5 uM preincubated for 24 hrs followed by 2.5 uM cisplatin addition and measured after 48 hrs by MTT assay (reference value: 26.98 +/-2.84%); format: functional; settings: read-out: GI
[25] = system: HeLa; experiment: Growth inhibition of human HeLa cells at 10 uM after 24 hrs by MTT assay relative to control; format: functional; settings: read-out: GI; procedure, shortened: as §2
[26] = system: HCT-116; experiment: Induction of morphological changes in human HCT116 cells assessed as cell shrinkage at 2.5 uM measured after 24 hrs by Hoechst 33258 staining based fluorescence microscopic analysis; format: functional
[27] = system: A549; experiment: Growth inhibition of human A549 cells at 10 uM after 24 hrs by MTT assay relative to control; format: functional; settings: A549, 24 h, read-out: GI; procedure, shortened: as §2
[28] = system: L02; experiment: Cytotoxicity against human LO2 cells assessed as reduction in cell growth at 5 to 10 uM after 24 hrs by MTT assay; format: cell-based; settings: l02, 24 h
[29] = system: HCT-116; experiment: Induction of morphological changes in human HCT116 cells assessed as chromatin condensation at 2.5 uM measured after 24 hrs by Hoechst 33258 staining based fluorescence microscopic analysis; format: functional, cell-based
[30] = system: HeLa; experiment: Growth inhibition of human HeLa cells at 5 uM after 24 hrs by MTT assay relative to control; format: functional; settings: read-out: GI; procedure, shortened: as §2
[31] = system: HCT-116; experiment: Potentiation of cisplatin-induced apoptosis in human HCT116 cells assessed as necrotic cells at 2.5 uM preincubated for 24 hrs followed by cisplatin addition and measured after 48 hrs by Annexin V-FITC/propidium iodide staining based flow cytometry (reference value: 11.3%); format: functional; procedure, shortened: as §1

Serine/threonine-protein kinase ATR (Homo sapiens), sequence (Q13535 whole entry, looked up): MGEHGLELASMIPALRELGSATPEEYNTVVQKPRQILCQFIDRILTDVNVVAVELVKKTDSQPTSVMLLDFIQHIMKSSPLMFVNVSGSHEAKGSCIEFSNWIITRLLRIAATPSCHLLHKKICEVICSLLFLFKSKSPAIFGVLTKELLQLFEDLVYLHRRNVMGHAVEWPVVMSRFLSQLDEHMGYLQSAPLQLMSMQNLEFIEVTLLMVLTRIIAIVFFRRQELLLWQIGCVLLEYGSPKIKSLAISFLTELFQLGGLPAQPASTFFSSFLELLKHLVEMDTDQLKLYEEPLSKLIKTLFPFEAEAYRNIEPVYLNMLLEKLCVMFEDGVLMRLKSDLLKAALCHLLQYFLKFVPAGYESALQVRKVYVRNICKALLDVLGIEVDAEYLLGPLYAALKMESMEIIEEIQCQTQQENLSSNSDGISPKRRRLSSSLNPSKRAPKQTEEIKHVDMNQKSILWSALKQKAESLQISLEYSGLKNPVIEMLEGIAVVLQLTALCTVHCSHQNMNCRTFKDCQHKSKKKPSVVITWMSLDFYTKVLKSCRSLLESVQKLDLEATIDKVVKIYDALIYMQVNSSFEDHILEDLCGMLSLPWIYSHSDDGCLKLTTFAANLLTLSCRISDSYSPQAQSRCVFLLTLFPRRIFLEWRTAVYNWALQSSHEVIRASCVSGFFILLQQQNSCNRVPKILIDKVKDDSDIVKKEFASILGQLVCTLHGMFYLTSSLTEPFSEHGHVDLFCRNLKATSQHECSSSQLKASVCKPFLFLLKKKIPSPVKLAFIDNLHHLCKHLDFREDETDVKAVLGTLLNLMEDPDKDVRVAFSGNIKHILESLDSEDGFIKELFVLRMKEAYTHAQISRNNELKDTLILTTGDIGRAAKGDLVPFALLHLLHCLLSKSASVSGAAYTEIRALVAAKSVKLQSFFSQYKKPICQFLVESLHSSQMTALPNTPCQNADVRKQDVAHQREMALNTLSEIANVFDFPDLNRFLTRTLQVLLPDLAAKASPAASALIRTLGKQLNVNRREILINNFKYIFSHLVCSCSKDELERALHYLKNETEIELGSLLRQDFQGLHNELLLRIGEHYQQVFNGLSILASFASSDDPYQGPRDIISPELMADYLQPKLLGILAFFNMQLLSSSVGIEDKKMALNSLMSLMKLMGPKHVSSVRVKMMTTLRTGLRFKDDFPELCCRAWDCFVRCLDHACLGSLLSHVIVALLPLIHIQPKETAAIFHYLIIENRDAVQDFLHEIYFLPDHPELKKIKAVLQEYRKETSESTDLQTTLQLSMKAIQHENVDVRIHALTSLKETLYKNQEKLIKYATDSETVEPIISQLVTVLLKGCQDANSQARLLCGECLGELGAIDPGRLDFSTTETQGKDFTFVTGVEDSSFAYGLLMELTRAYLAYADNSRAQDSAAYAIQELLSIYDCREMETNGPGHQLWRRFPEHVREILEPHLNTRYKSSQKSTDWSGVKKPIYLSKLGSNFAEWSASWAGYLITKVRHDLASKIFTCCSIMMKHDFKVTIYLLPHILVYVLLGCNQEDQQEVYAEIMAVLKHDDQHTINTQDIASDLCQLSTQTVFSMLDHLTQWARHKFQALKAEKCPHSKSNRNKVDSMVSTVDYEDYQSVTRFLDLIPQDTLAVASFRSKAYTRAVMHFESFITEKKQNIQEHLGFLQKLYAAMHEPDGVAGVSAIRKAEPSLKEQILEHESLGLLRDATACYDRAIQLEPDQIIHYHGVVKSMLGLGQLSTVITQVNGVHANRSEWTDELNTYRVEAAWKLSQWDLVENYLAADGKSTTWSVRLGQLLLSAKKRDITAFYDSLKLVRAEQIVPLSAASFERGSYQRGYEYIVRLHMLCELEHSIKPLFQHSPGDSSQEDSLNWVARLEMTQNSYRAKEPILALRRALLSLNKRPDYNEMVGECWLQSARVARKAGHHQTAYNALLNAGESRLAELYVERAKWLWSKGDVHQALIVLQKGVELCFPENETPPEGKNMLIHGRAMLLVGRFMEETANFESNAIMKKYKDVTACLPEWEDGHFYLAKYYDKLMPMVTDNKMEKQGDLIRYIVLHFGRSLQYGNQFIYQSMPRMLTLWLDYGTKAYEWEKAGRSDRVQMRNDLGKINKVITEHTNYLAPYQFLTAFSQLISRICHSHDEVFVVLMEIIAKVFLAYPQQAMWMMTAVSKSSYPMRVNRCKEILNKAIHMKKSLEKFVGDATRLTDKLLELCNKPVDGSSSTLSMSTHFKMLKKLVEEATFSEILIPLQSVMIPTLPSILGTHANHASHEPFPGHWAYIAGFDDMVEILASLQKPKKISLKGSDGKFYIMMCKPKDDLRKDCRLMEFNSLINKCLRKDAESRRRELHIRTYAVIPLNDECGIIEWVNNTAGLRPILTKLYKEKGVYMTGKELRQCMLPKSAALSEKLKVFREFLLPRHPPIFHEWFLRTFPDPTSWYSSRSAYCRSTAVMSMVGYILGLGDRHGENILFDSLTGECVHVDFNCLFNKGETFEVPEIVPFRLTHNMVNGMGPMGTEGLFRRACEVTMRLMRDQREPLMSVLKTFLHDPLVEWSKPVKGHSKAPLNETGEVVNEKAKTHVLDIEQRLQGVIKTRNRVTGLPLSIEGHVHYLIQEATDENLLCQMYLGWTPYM

With `Cc1cccc(-c2nnc(-c3c[nH]c4ncc(-c5ccc(S(C)(=O)=O)cc5)cc4c3=O)o2)c1` the Activity [1] was 6.98%, the inhibition of growth at 10 µM [2] was 7.5% and the Activity [3] was “Active”. The inhibition of growth at 2.5 µM [4] was 8.13%, the inhibition of growth at 5 µM [5] was 1.86% and the inhibition of growth at 5 µM [6] was 13.2%. For the same compound, the Activity [7] was “Non-Toxic”, the inhibition of growth at 5 µM [8] was 3.7% and the Activity [9] was “Active”. The inhibition [10] was “Dose-dependent effect”, the Activity [11] was 4.61% and the inhibition of growth at 10 µM [12] was 13.3%. It also gave a viability at 2.5 µM [13] of 70.4%, an Activity [14] of 17.2% and an Activity [15] of 18.1%. The inhibition of growth at 10 µM [16] was 7.76%, the Activity [17] was “Active” and the inhibition of growth at 10 µM [18] was 25.2%. The Activity [19] was “Active”, the inhibition of growth at 5 µM [20] was 20.4% and the viability at 2.5 µM [21] was 52.4%. The Activity [22] was 6.89%, the inhibition of growth at 5 µM [23] was 7.92% and the inhibition of growth at 2.5 µM [24] was 50.8%. The inhibition of growth at 10 µM [25] was 2.57%, the Activity [26] was “Active” and the inhibition of growth at 10 µM [27] was 8.95%. For the same compound, the Activity [28] was “Non-Toxic”, the Activity [29] was “Active” and the inhibition of growth at 5 µM [30] was 1.49%. It also gave an Activity [31] of 23.4%.
For `Cc1ccc(-c2nnc(-c3c[nH]c4ncc(-c5ccc(S(C)(=O)=O)cc5)cc4c3=O)o2)cc1`, the Activity [1] was 20%, the inhibition of growth at 10 µM [2] was 3.19% and the Activity [3] was “Active”. It also gave an inhibition of growth at 2.5 µM [4] of 7.47%, an inhibition of growth at 5 µM [5] of 6.26% and an inhibition of growth at 5 µM [6] of 6.9%. The Activity [7] was “Non-Toxic”, the inhibition of growth at 5 µM [8] was 0.43% and the Activity [9] was “Active”. For the same compound, the inhibition [10] was “Dose-dependent effect”, the Activity [11] was 10.6% and the inhibition of growth at 10 µM [12] was 8.94%. The viability at 2.5 µM [13] was 72.4%, the Activity [14] was 17.7% and the Activity [15] was 10.8%. For the same compound, the inhibition of growth at 10 µM [16] was 10.6%, the Activity [17] was “Active” and the inhibition of growth at 10 µM [18] was 24.4%. The Activity [19] was “Active”, the inhibition of growth at 5 µM [20] was 20.4% and the viability at 2.5 µM [21] was 31.2%. The Activity [22] was 6.26%, the inhibition of growth at 5 µM [23] was 6.69% and the inhibition of growth at 2.5 µM [24] was 54.8%. The inhibition of growth at 10 µM [25] was 18.5%, the Activity [26] was “Active” and the inhibition of growth at 10 µM [27] was 11.2%. For the same compound, the Activity [28] was “Non-Toxic”, the Activity [29] was “Active” and the inhibition of growth at 5 µM [30] was 10.4%. The Activity [31] was 31.2%.
